Results as given in paper PMC6299372 (International Journal of Biological Sciences, 2018).

Assays:
[1] = target: T1, MsepCSP5 (Mythimna separata, UniProt A0A5H2NAD7); test: Fluorescence competitive binding assay with the probe 1-NPN; settings: for IC50: displacement of 1-NPN from MsepCSP5; for Ki: Ki = IC50/(1+[1-NPN]/K1-NPN); for Kd: dissociation constant (Kd) of MsepCSP5/1-NPN complex, Scatchard plot
T1 sequence (A0A5H2NAD7 1-127): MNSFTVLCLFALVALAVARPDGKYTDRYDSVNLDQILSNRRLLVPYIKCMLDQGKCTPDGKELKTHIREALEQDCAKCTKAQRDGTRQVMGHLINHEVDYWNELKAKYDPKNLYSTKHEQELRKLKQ
Method in brief: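 Recombinant MsepCSP5 was expressed in E. coli BL21(DE3) as inclusion bodies, refolded, Ni-affinity purified, and His-tag cleaved with enterokinase, then dialyzed into Tris-HCl at pH 5.0 or 7.4. Protein at 2 μM in 30 mM Tris-HCl was titrated with 1-NPN (0–20 μM final). Ex 337 nm, Em 360–600 nm, 25°C. Ligand stocks were in methanol. Kd came from Scatchard plots, and Ki from IC50 corrected for 1-NPN. Three independent replicates.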

[2] = system: M. separata; test: Post-RNAi Y-tube olfactometer bioassay; format: in vivo, Mythimna separata; settings: 72 h old moths of both sexes, after RNAi
Method in brief: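 Seven-day-old pupae were injected with dsMsepCSP5 (1 µl of 2.5 µg µL-1) into abdominal segments 3–4. Non-injected and dsGFP-injected pupae served as controls. Pupae were held at 25±1°C and 70±5% RH until eclosion. 72 h-old moths of both sexes were tested in the same Y-tube assay (two volatiles, 10 µl vs liquid paraffin, 10 min per moth). 30 females and 30 males per volatile.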

[3] = system: M. separata; test: Y-tube olfactometer behavioral bioassay; format: in vivo, Mythimna separata; settings: for males attracted to / preferring the volatile: male moths; for males attracted to / preferring the volatile / females attracted to / preferring the volatile: volatile vs liquid paraffin control, 10 µl volatile; for behavioral response of M. separata to the volatile (in words): male and female moths; for females attracted to / preferring the volatile: female moths
Method in brief: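 Y-tube olfactometer with arms 3.0 cm × 26 cm, charcoal-filtered humidified air at 6.0 L min-1. 10 µl volatile on 10×10 mm filter paper was set against a liquid paraffin control. Three-day-old moths were isolated about 30 min beforehand, and separate olfactometers were used per sex. Each moth had 10 min to respond. Tests ran in the dark under orange light, 1–2 h after sunset, at 25±1°C and 70±5% RH. 30 females and 30 males per volatile.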

| Molecule | IC50 ([1]; IC50, pH 5.0) | IC50 ([1]; IC50, pH 7.4) | Ki ([1]; Ki, pH 5.0) | Ki ([1]; Ki, pH 7.4) | binding affinity to MsepCSP5 (in words) ([1]; pH 5.0) | further results |
| --- | --- | --- | --- | --- | --- | --- |
| C=CC(C)(O)CCC=C(C)CCC=C(C)C (mixture of isomers) [Nerolidol] | 13 µM | 18.3 µM | 6.2 µM | 7.23 µM | high binding affinity | – |
| c1ccc(Nc2cccc3ccccc23)cc1 [1-NPN, N-phenyl-1-naphthylamine, reference compound] | – | – | – | – | – | Kd ([1]; pH 5.0): 2.91 µM; Kd ([1]; pH 7.4): 3.65 µM |
| C=CC(O)CCCCC (stereo not shown) [1-Octen-3-ol] | 9.13 µM | 16.2 µM | 4.36 µM | 6.43 µM | high binding affinity | preference of dsMsepCSP5-treated moths for the volatile (in words) [2]: non-significant preference |
| CCCCCC(C)O (stereo not shown) [2-Heptanol] | 7.95 µM | 63 µM | 3.8 µM | 24.9 µM | high binding affinity | males attracted to / preferring the volatile [3]: 80% |
| CCCCCCCCCC(C)=O [2-Undecanone] | 5.15 µM | 21.6 µM | 2.46 µM | 8.56 µM | – | behavioral response of M. separata to the volatile (in words) [3]: no obvious preference |
| CCCCCCCCCCCC(C)=O [2Tridecanone] | 10.4 µM | 13.9 µM | 4.95 µM | 5.51 µM | – | – |
| CCC(O)CC [3-Pentanol] | 14 µM | 29.8 µM | 6.71 µM | 11.8 µM | high binding affinity | females attracted to / preferring the volatile [3]: 80%; preference of dsMsepCSP5-treated moths for the volatile (in words) [2]: non-significant preference |
| Cc1ccc(C(C)C)cc1 [4-lsopropyltoluene] | – | – | – | – | – | Ki ([1]; pH 5.0): 14.4 µM; IC50 ([1]; pH 5.0): 30.2 µM; Ki ([1]; pH 7.4): 20.7 µM; IC50 ([1]; pH 7.4): 52.3 µM |
| CC1=CC[C@@](O)(C(C)C)CC1 [(-)-Terpinen-4-ol] | – | – | – | – | – | Ki ([1]; pH 5.0): 4.33 µM; IC50 ([1]; pH 5.0): 9.07 µM; Ki ([1]; pH 7.4): 13.6 µM; IC50 ([1]; pH 7.4): 34.4 µM |
| CC/C=C\CCO [Cis-3-hexen-1-ol] | 727 µM | 227 µM | 347 µM | 89.7 µM | – | – |
| CC/C=C\CCOC(C)=O [Cis-3-hexenyl acetate] | 13 µM | 32.4 µM | 6.22 µM | 12.8 µM | – | – |
| OC1CCCCC1 [Cyclohexanol] | 71.5 µM | 136 µM | 34.2 µM | 54 µM | – | – |
| CCCCCCCCCCCC=O [Dodecyl aldehyde] | – | – | – | – | high binding | Ki ([1]; pH 5.0): 7.17 µM; IC50 ([1]; pH 5.0): 15 µM; Ki ([1]; pH 7.4): 6.86 µM; IC50 ([1]; pH 7.4): 17.3 µM |
| CCCCCCCCCCCCCCCCCCCC [Eicosane] | 15.2 µM | 47.8 µM | 7.25 µM | 18.9 µM | – | – |
| CCOC(C)=O [Ethylacetate] | 8.84 µM | 19.4 µM | 4.22 µM | 7.67 µM | – | – |
| CC12CCC(CC1)C(C)(C)O2 [Eucalyptol] | 9.31 µM | 14.6 µM | 4.45 µM | 5.79 µM | high binding affinity | – |
| CCCCCCCCCCCCCCCC [Hexadecane] | 74.3 µM | 58.3 µM | 35.5 µM | 23.1 µM | – | – |

| Molecule | IC50 ([1]; IC50, pH 5.0) | IC50 ([1]; IC50, pH 7.4) | Ki ([1]; Ki, pH 5.0) | Ki ([1]; Ki, pH 7.4) | binding affinity to MsepCSP5 (in words) ([1]; pH 5.0) | further results |
| --- | --- | --- | --- | --- | --- | --- |
| CCCCCC=O [Hexanal] | 9.28 µM | 21.4 µM | 4.43 µM | 8.46 µM | high binding | – |
| CCCCCC [Hexane] | 18.6 µM | 14.9 µM | 8.9 µM | 5.89 µM | – | – |
| C=CC(C)(O)CCC=C(C)C (stereo not shown) [Linalool] | 41.3 µM | 65.3 µM | 19.7 µM | 25.8 µM | – | – |
| COC(=O)c1ccccc1 [Methyl benzoate] | 10.8 µM | 47.5 µM | 5.18 µM | 18.8 µM | – | females attracted to / preferring the volatile [3]: 70%; behavioral response of M. separata to the volatile (in words) [3]: strong positive responses; males attracted to / preferring the volatile [3]: 67% |
| CCCCCCCCCCCCCCCCCCC [Nonadecane] | 15 µM | 49.3 µM | 7.15 µM | 19.5 µM | – | – |
| CCCCCCCC [Octane] | 7.17 µM | 23.6 µM | 3.42 µM | 9.34 µM | – | – |
| C=C(C)[C@H]1CC=C(C)CC1 [R-(+)-Limonene] | – | – | – | – | – | Ki ([1]; pH 5.0): 5.18 µM; IC50 ([1]; pH 5.0): 10.8 µM; Ki ([1]; pH 7.4): 15 µM; IC50 ([1]; pH 7.4): 37.9 µM |
| CC1=CCC(=C(C)C)CC1 [Terpinolene] | 8.27 µM | 43.8 µM | 3.95 µM | 17.4 µM | – | – |
| CCCCCCCCCCCCCC [Tetradecane] | 21.7 µM | 20.8 µM | 10.4 µM | 8.22 µM | – | – |
| CCC/C=C/CO [Trans-2-hexen-1-ol] | 17 µM | 34.2 µM | 8.1 µM | 13.5 µM | high binding affinity | – |
| CCC/C=C/C=O [Trans-2-hexenal] | 43.4 µM | 22.9 µM | 20.7 µM | 9.08 µM | moderate binding | – |
| CCCCCCCCCCCCC [Tridecane] | 478 µM | 522 µM | 228 µM | 207 µM | – | – |
| CC1=CC=C(C(C)C)CC1 [α -Terpinene] | – | – | – | – | – | Ki ([1]; pH 5.0): 8.19 µM; IC50 ([1]; pH 5.0): 17.2 µM; Ki ([1]; pH 7.4): 8.77 µM; IC50 ([1]; pH 7.4): 22.2 µM |
| CC1=CC[C@@H](C(C)(C)O)CC1 [α -Terpineol] | 12.6 µM | 198 µM | 6.02 µM | 78.3 µM | high binding affinity | – |
| CC(=O)/C=C/C1=C(C)CCCC1(C)C [β-Lonone] | – | – | – | – | – | Ki ([1]; pH 5.0): 2.09 µM; IC50 ([1]; pH 5.0): 4.38 µM; Ki ([1]; pH 7.4): 5.06 µM; IC50 ([1]; pH 7.4): 12.8 µM |
| Farnesene | – | – | – | – | – | Ki ([1]; pH 5.0): 35.6 µM; IC50 ([1]; pH 5.0): 74.7 µM; Ki ([1]; pH 7.4): 21.5 µM; IC50 ([1]; pH 7.4): 54.4 µM |
